PostGolgi yeast: growth inhibition of a yeast mutant, post-Golgi transport screen; post-Golgi transport phenotypic cell assay; inhibition, % at 10 µM; hit rate 0.9% among 98,000; AID 739;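 also: yeast cells grown in 1536-well plates; yeast grown about 18 h at 30C before absorbance read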
BB579 growth dn: reduces growth of yeast BB579 in restrictive medium. S. cerevisiae BB579 growth, OD615, 48 h. inhibition, % at 10 µM. hit rate 0.51% among 140,000. AID 804;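 active = inhibition above a set limit, 3 SD over the mean compound inhibition, cut at about 44% in these data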
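Material: Saccharomyces cerevisiae DeaD strain BB579, replicative lifespan model yeast; buffer or medium: CSMM-D restrictive synthetic medium containing dextrose (glucose); compound: 10 µM single dose, DMSO 0.25%; timing: 48 h compound exposure at 30 °C after 4 h preincubation; signal: turbidity as optical density at 615 nm; benchmarks: positive control amphotericin B 10 µg/mL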
Yeast life ext: extends the lifespan of yeast; hit rate 0.68% among 130,000; S. cerevisiae growth with nicotinamide, OD615; deaD strain in restrictive glucose medium; AID 775; inhibition of the nicotinamide effect, % at 10 µM;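 active = inhibition above a set limit, placed 3 SD over the median of all compounds, cut at about 26% in these data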;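 also: 0% = nicotinamide-treated wells and 100% = cells grown without nicotinamide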
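Test system: DeaD-strain S. cerevisiae / Buffer or medium: restrictive glucose medium / Also added: nicotinamide 1.5 mM / Doses: one concentration, 10 µM, DMSO 0.25% / Schedule: 48 h at 30 °C / Signal: OD615 measurement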
PostGolgi ctrl: yeast control strain growth, post-Golgi counter-screen; efflux-deficient yeast background strain, growth absorbance A615, 16 h; inhibition, % at 10 µM; hit rate 5% among 98,000; AID 738
The depositor's hits bear a star. The full list was thinned out, with hits kept by preference. Rule as the data show it, unless noted: active = inhibition above about 30%; inactive = the rest.

COc1ccc(OCC(=O)NNC(=O)c2cccc(S(=O)(=O)N(C)C)c2)cc1 was read as BB579 growth dn -26 and Yeast life ext 31*.
Screening O=C(Nc1ccc(Cl)cc1Cl)c1n[nH]c(Cn2cncn2)n1 returned PostGolgi yeast -6, BB579 growth dn -18, Yeast life ext -13 and PostGolgi ctrl 8.
Cc1nc2cc3ccccc3cc2c(=O)[nH]1 was read as PostGolgi yeast -3, BB579 growth dn 45*, Yeast life ext -16 and PostGolgi ctrl 12.
Screening CN(C)S(=O)(=O)c1cccc(NC(=S)Nc2ccc(Cl)cc2Cl)c1 returned PostGolgi yeast -5, BB579 growth dn -20, Yeast life ext -16 and PostGolgi ctrl 2.
For CCCc1cc(C(=O)Cc2ccc(F)cc2)c(O)cc1O the results were PostGolgi yeast 6, BB579 growth dn 92*, Yeast life ext -23 and PostGolgi ctrl 52*.
Screening COCCCn1c(SCC(=O)n2c(C)c(C)c3ccccc32)nnc1-c1ccoc1C returned PostGolgi yeast 0, BB579 growth dn -27, Yeast life ext 1 and PostGolgi ctrl 9.
Cc1c([N+](=O)[O-])c(C(=O)N2CCCC2)nn1C was read as PostGolgi yeast -3, BB579 growth dn -51, Yeast life ext 1 and PostGolgi ctrl 42*.
Screening O=C(c1ccccc1)C1C(=O)c2ccccc2C1=O returned PostGolgi yeast 5, BB579 growth dn -9, Yeast life ext 27* and PostGolgi ctrl 5.
O=C(CSc1nc(Nc2ccccc2)nc(N2CCOCC2)n1)Nc1ccc([N+](=O)[O-])cc1 was read as PostGolgi yeast 44*, BB579 growth dn -4, Yeast life ext -25 and PostGolgi ctrl 17.
`CC1CN(C(=O)c2ccn(C)n2)CC(C)O1` (configuration not stated) gave BB579 growth dn -26 and Yeast life ext 0.
For O=C(NCc1ccc2c(c1)OCO2)c1cc(-n2cnnc2)ccc1Cl the results were PostGolgi yeast -8, BB579 growth dn -61, Yeast life ext -13 and PostGolgi ctrl 46*.
Screening CCOC(=O)c1ccc(Nc2ncnc3nc[nH]c23)cc1 returned PostGolgi yeast 7, BB579 growth dn -10, Yeast life ext -7 and PostGolgi ctrl 1.
For COC(=O)C1=C(C)N=c2s/c(=C/c3ccoc3)c(=O)n2C1c1ccccc1 (configuration not stated) the results were PostGolgi yeast 6, BB579 growth dn -24, Yeast life ext -3 and PostGolgi ctrl 59*.
CCNc1nc(NC(C)C)nc(SCCOc2ccc(C)cc2)n1 was read as PostGolgi yeast 4, BB579 growth dn -51, Yeast life ext -24 and PostGolgi ctrl 31*.
Screening Cc1ccc(OCC(=O)N/N=C\c2c(C)n(C)c3ccccc23)c([N+](=O)[O-])c1 returned PostGolgi yeast -1, BB579 growth dn -21, Yeast life ext -4 and PostGolgi ctrl 54*.
Screening O=S(=O)(Cc1ccccc1)N1CCc2ccccc21 returned PostGolgi yeast -2, BB579 growth dn -8, Yeast life ext 4 and PostGolgi ctrl 8.
Cc1c(CCO)sc[n+]1CC(=O)OCCC12CC3CC(CC(C3)C1)C2 was read as BB579 growth dn -1 and Yeast life ext 5.
O=C(CSc1ncn(-c2ccccc2)n1)Nc1nc2c(s1)CCCC2 was read as PostGolgi yeast -2, BB579 growth dn -72, Yeast life ext -14 and PostGolgi ctrl 46*.
`Cc1ccc(C)c(OCCSc2nnc(-c3cccnc3)n2N)c1` gave BB579 growth dn -46 and Yeast life ext 9.
`CCOC(=O)N1[C@@H]2C=C(C)[C@@H]2[C@@H]2[C@@H](C)C(=O)N21` gave BB579 growth dn -7 and Yeast life ext 1.
`COc1ccc(C(=O)/C=C/Nc2ccc(C)cn2)cc1OC` gave BB579 growth dn 52*.
`COC(=O)c1sccc1NC(=O)CSc1ccccc1NS(=O)(=O)c1ccc(F)cc1` gave PostGolgi yeast 7, BB579 growth dn -49, Yeast life ext -11 and PostGolgi ctrl 11.
`O=c1cc(CN2CCN(c3ccccc3)CC2)c2c(ccc3ccccc32)o1` gave PostGolgi yeast 6, BB579 growth dn -38, Yeast life ext -19 and PostGolgi ctrl 32*.
Screening Cc1cccc2sc(NC(=O)CN(C)S(=O)(=O)c3cccs3)nc12 returned PostGolgi yeast -3, BB579 growth dn -65, Yeast life ext -20 and PostGolgi ctrl 23.
Screening O=C1NC2(CCCCC2)NN1c1ccccc1 returned PostGolgi yeast 14, BB579 growth dn -12, Yeast life ext -4 and PostGolgi ctrl -3.
Screening COc1ccc(NS(=O)(=O)c2cccc(C(=O)NNC(=O)c3cc(C)oc3C)c2)cc1 returned BB579 growth dn -14 and Yeast life ext 2.
Screening O=C(Nc1nc(-c2ccccc2)cs1)c1ccc(Br)o1 returned PostGolgi yeast -3, BB579 growth dn -46, Yeast life ext -9 and PostGolgi ctrl 27.
Screening Cc1cc(C)cc(N2C(=O)CC(n3ccnc3)C2=O)c1 (configuration not stated) returned PostGolgi yeast 5, BB579 growth dn -19, Yeast life ext -7 and PostGolgi ctrl 32*.
For Cc1ccc(-c2cc(-c3ccccc3)c3c(N)c(S(C)(=O)=O)sc3n2)cc1 the results were PostGolgi yeast 6, BB579 growth dn -31, Yeast life ext -11 and PostGolgi ctrl 31*.
Screening O=C(CN1CCC(NC(=O)Cc2ccccc2)CC1)Nc1ccccc1Br returned BB579 growth dn -8 and Yeast life ext 5.
For COCCN1C(=O)C(=O)/C(=C(/O)c2ccc(S(=O)(=O)N3CCOCC3)cc2)C1c1ccc(C(C)C)cc1 (configuration not stated) the results were PostGolgi yeast 4, BB579 growth dn -10, Yeast life ext -10 and PostGolgi ctrl -5.
Screening Cc1cc2nc3c(=O)n(C4CCCCC4)c(=O)[nH]c3nc2cc1N returned BB579 growth dn -18 and Yeast life ext 2.
Cc1ccc(N=c2oc3cc(O)ccc3cc2C(N)=O)cc1 was read as PostGolgi yeast 30*, BB579 growth dn -59, Yeast life ext -2 and PostGolgi ctrl 58*.
`COc1ccnc(Oc2ccc(F)cc2)c1C(=O)N/C=N/OCc1ccc(F)cc1Cl` gave PostGolgi yeast -2, BB579 growth dn -9, Yeast life ext -19 and PostGolgi ctrl 38*.

Assay outcomes: PubChem, SRMLSC
